Series [1] concerns Trypanosoma cruzi. The series can be described thus: Trypanocidal activity against Trypanosoma cruzi Y in Swiss albino mouse blood after 24 hrs. In kind it is functional, organism-based. Summed up:
(§1)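 Blood was drawn by cardiac puncture from Swiss albino mice infected with T. cruzi Y strain at peak parasitaemia (day 7). It was diluted with healthy mouse blood to 2.10⁶ forms/mL. Compounds from DMSO stocks were tested at 100, 250 and 500, in triplicate, at 4 °C. Parasites were counted after 24 h against infected blood with matched DMSO. IC50 was converted to molar pIC50.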

A short description of series [2]: Cytotoxicity against BALB/c mouse peritoneal cavity cells at 100 ug/mL after 20 hrs by MTT assay. In kind it is cell-based. The procedure, abridged:
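Peritoneal cells came from male Balb/c mice (18–25 g). They were washed in RPMI and resuspended in RPMI with 10% FBS and antibiotics, with viable cells counted by Trypan blue. Cells at 2 × 10⁵/well were held 30 min at 37 °C, 5% CO₂, exposed to compound for 20 h, then given MTT for 4 h. Formazan was dissolved in DMSO and read at 490 nm. Viability was taken as % of control OD, with ≥5% death counted as cytotoxic.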
(Formazan colour is commonly taken as a measure of viable cells.)

The subject of series [3] is Trypanosoma cruzi. The series is described as follows: Trypanocidal activity against Trypanosoma cruzi Y in Swiss albino mouse blood at 500 ug/mL after 24 hrs. It counts as functional, organism-based. Summed up:
as §1

Active and inactive are the calls of the source. The rule behind the calls is not given here.

With `COc1ccc(/C(=C\c2cnn(-c3ccccc3)c2)C(=O)N/N=C/c2ccc(C#N)cc2)cc1`, the IC50 is 1310 µM in series [1] (read-out: IC50) and 1320 µM in series [1] (read-out: pIC50 (converted)). In series [2], this compound registered an Activity of 14.35%.

In the case of `CSc1ccc(/C=N/NC(=O)/C(=C/c2cnn(-c3ccccc3)c2)c2ccccc2)cc1`, the results for the IC50 in series [1] (read-out: IC50) and in series [1] (read-out: pIC50 (converted)) were 440 µM and 437 µM, respectively. In addition, in series [2], the Activity is recorded as 22.8%.

In the case of `NNC(=O)/C(=C/c1cnn(-c2ccccc2)c1)c1ccccc1`, the IC50 in series [1] (read-out: IC50) was 2810 µM; in series [1] (read-out: pIC50 (converted)), 2820 µM. Also, the Activity in series [2] stood at 0%.

Consider `O=C(N/N=C/c1ccc(O)cc1)/C(=C/c1cnn(-c2ccccc2)c1)c1ccccc1`, for which the IC50 in series [1] (read-out: IC50) is 760 µM; in series [1] (read-out: pIC50 (converted)), 759 µM. The Activity in series [2] is given as 12.32%.

As to `O=C(N/N=C/c1ccc(F)cc1)/C(=C/c1cnn(-c2ccccc2)c1)c1ccccc1`, the IC50 in series [1] (read-out: IC50) was 2440 µM; in series [1] (read-out: pIC50 (converted)) it was 2450 µM. In series [2], this compound registered an Activity of 0%.

Regarding `O=C(N/N=C/c1ccccc1)/C(=C/c1cnn(-c2ccccc2)c1)c1ccccc1`, the IC50 in series [1] (read-out: IC50) was 190 µM; in series [1] (read-out: pIC50 (converted)) it was 191 µM. This compound also yielded an Activity in series [2] of 4%.

`O=C(N/N=C/c1ccc([N+](=O)[O-])cc1)/C(=C/c1cnn(-c2ccccc2)c1)c1ccccc1`: the IC50 was 30 µM in series [1] (read-out: IC50) and 28.2 µM in series [1] (read-out: pIC50 (converted)). Also, the Activity in series [2] came to 19.4%.

Consider `N#Cc1ccc(/C=N/NC(=O)/C(=C/c2cnn(-c3ccccc3)c2)c2ccccc2)cc1`, for which the results for the IC50 in series [1] (read-out: IC50) and in series [1] (read-out: pIC50 (converted)) were 1870 µM and 1860 µM, respectively. This compound also displayed an Activity in series [2] of 0%.

For `CN(C)c1ccc(/C=N/NC(=O)/C(=C/c2cnn(-c3ccccc3)c2)c2ccc(F)cc2)cc1`, the IC50 in series [1] (read-out: IC50) is 890 µM; in series [1] (read-out: pIC50 (converted)) it was 891 µM. In addition, the Activity in series [2] came out at 12.2%.

In the case of `COc1ccc(/C=N/NC(=O)/C(=C/c2cnn(-c3ccccc3)c2)c2ccc(F)cc2)cc1`, the IC50 in series [1] (read-out: IC50) is 340 µM; in series [1] (read-out: pIC50 (converted)), 339 µM. The same compound yielded an Activity in series [2] of 14.8%.

Turning to `CN(C)c1ccc(/C=N/NC(=O)/C(=C/c2cnn(-c3ccccc3)c2)c2ccc(O)cc2)cc1`, the IC50 is 1880 µM in series [1] (read-out: IC50) and 1860 µM in series [1] (read-out: pIC50 (converted)). Besides, the Activity in series [2] amounted to 12.94%.

As to `COc1ccc(/C=N/NC(=O)/C(=C/c2cnn(-c3ccccc3)c2)c2ccccc2)cc1`, the IC50 in series [1] (read-out: IC50) and in series [1] (read-out: pIC50 (converted)) was 1510 µM in each case. This compound also had an Activity in series [2] of 0%.

As for `COc1ccc(/C(=C\c2cnn(-c3ccccc3)c2)C(=O)N/N=C/c2ccc([N+](=O)[O-])cc2)cc1`, the IC50 was 980 µM in series [1] (read-out: IC50) and 977 µM in series [1] (read-out: pIC50 (converted)). This compound came in with an Activity in series [2] of 11.22%.

In the case of `O=C(N/N=C/c1ccc(Cl)cc1)/C(=C/c1cnn(-c2ccccc2)c1)c1ccccc1`, the results for the IC50 in series [1] (read-out: IC50) and in series [1] (read-out: pIC50 (converted)) were 8590 µM and 8510 µM, respectively. The Activity in series [2] is given as 0%.

`O=C(N/N=C/c1ccccc1)/C(=C/c1cnn(-c2ccccc2)c1)c1ccc(O)cc1`: the IC50 in series [1] (read-out: IC50) was 1360 µM; in series [1] (read-out: pIC50 (converted)) it was 1350 µM. The compound also came in with an Activity in series [2] of 9.64%.

In the case of `CN(C)c1ccc(/C=N/NC(=O)/C(=C/c2cnn(-c3ccccc3)c2)c2ccccc2)cc1`, the IC50 in series [1] (read-out: IC50) and in series [1] (read-out: pIC50 (converted)) was 200 µM throughout. The Activity in series [2] turned out to be 0%.

Regarding `O=C(N/N=C/c1ccccc1)/C(=C/c1cnn(-c2ccccc2)c1)c1ccc(Br)cc1`, in series [3], the IC50 result was “Not Active” and the pIC50 result was “inactive”.

Regarding `COc1ccc(/C(=C\c2cnn(-c3ccccc3)c2)C(=O)N/N=C/c2ccc(O)cc2)cc1`, the IC50 in series [1] (read-out: IC50) is 1420 µM; in series [1] (read-out: pIC50 (converted)), 1410 µM. Moreover, the Activity in series [2] came to 12.04%.

Take `COc1ccc(/C(=C\c2cnn(-c3ccccc3)c2)C(=O)N/N=C/c2ccc(Br)cc2)cc1`: the IC50 in series [1] (read-out: IC50) is 930 µM; in series [1] (read-out: pIC50 (converted)) it was 933 µM. Besides, in series [2], the Activity is recorded as 0%.

Consider `N#Cc1ccc(/C=N/NC(=O)/C(=C/c2cnn(-c3ccccc3)c2)c2ccc(F)cc2)cc1`, for which the figures for the IC50 in series [1] (read-out: IC50) and in series [1] (read-out: pIC50 (converted)) were 50 µM and 53.7 µM, respectively. For the same compound, the Activity in series [2] is given as 0%.

On to `N#Cc1ccc(/C=N/NC(=O)/C(=C/c2cnn(-c3ccccc3)c2)c2ccc(C(F)(F)F)cc2)cc1`, for which the IC50 was 590 µM in series [1] (read-out: IC50) and 589 µM in series [1] (read-out: pIC50 (converted)). Moreover, the Activity in series [2] worked out at 0%.

On to `O=C(N/N=C/c1ccc(Br)cc1)/C(=C/c1cnn(-c2ccccc2)c1)c1ccccc1`, for which the IC50 in series [1] (read-out: IC50) is 1500 µM; in series [1] (read-out: pIC50 (converted)) it was 1510 µM. In series [2], this compound gave an Activity of 14.35%.

In the case of `CN(C)c1ccc(/C=N/NC(=O)/C(=C/c2cnn(-c3ccccc3)c2)c2ccc(Br)cc2)cc1`, the IC50 was 700 µM in series [1] (read-out: IC50) and 708 µM in series [1] (read-out: pIC50 (converted)). Also, the Activity in series [2] came out at 0%.

Regarding `O=C(N/N=C/c1ccc([N+](=O)[O-])cc1)/C(=C/c1cnn(-c2ccccc2)c1)c1ccc(C(F)(F)F)cc1`, the IC50 in series [1] (read-out: IC50) was 750 µM; in series [1] (read-out: pIC50 (converted)), 741 µM. For the same compound, the Activity in series [2] was determined as 0%.

For `CCOc1ccc(/C=N/NC(=O)/C(=C/c2cnn(-c3ccccc3)c2)c2ccccc2)cc1`, the IC50 in series [1] (read-out: IC50) and in series [1] (read-out: pIC50 (converted)) was 380 µM in each case. In addition, the Activity in series [2] stood at 0%.

For `O=C(N/N=C/c1ccccc1)/C(=C/c1cnn(-c2ccccc2)c1)c1ccc(F)cc1`, the IC50 in series [1] (read-out: IC50) is 7830 µM; in series [1] (read-out: pIC50 (converted)) it was 7760 µM. The compound further gave an Activity in series [2] of 0%.

Regarding `O=C(N/N=C/c1ccc(Br)cc1)/C(=C/c1cnn(-c2ccccc2)c1)c1ccc(C(F)(F)F)cc1`, the values for the IC50 in series [1] (read-out: IC50) and in series [1] (read-out: pIC50 (converted)) were 620 µM and 617 µM, respectively. The compound also gave an Activity in series [2] of 0%.

Consider `CN(C)c1ccc(/C=N/NC(=O)/C(=C/c2cnn(-c3ccccc3)c2)c2ccc(C(F)(F)F)cc2)cc1`, for which the values for the IC50 in series [1] (read-out: IC50) and in series [1] (read-out: pIC50 (converted)) were 920 µM and 912 µM, respectively. The compound further registered an Activity in series [2] of 23.07%.

These data come from ChEMBL document CHEMBL1139304, “Synthesis, antichagasic in vitro evaluation, cytotoxicity assays, molecular modeling and SAR/QSAR studies of a 2-phenyl-3-(1-phenyl-1H-pyrazol-4-yl)-acrylic acid benzylidene-carbohydrazide series” (Bioorg Med Chem, 2009).
